Screening results from PubChem BioAssay.
CAL PDZ FP-1: blocks peptide binding to human CAL PDZ domain; purified CAL PDZ, TMR-peptide fluorescence polarization, 1 h; inhibition, % at 20 µM; 330,000 tested, 0.02% active; Q9HD26;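 active = highest replicate inhibition of at least 40%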;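 note: plate controls were DMSO neutral control wells for no effect and unlabeled competitor peptide control wells for full effect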
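Test system: tagged CAL PDZ domain / Buffer or medium: sodium phosphate/NaCl buffer pH 7.4 with TCEP, IgG, Thesit / Reagent: TMR-labelled reporter peptide T*-PRC34 bound in PDZ groove / Compound dosing: single point, 20 µM / Schedule: 1 h incubation at room temperature before polarization reading / Technique: fluorescence polarization (mP) / Benchmarks: unlabelled peptide, DMSO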
Keap1 Nrf2 FP: inhibitors of human Keap1-Nrf2 protein-protein interaction; Q14145; Keap1 Kelch-Nrf2 peptide fluorescence polarization, 1536-well; inhibition, % at 9.4 µM; 340,000 tested, 0.15% active; AID 504523; in the data active = inhibition above about 12%;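 note: human Keap1 Kelch domain with fluorescein labeled Nrf2 9mer peptide probe; 0% = neutral control wells and 100% = peptide positive control; higher means more block of Keap1 binding to Nrf2 peptide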
Target sequence (Q14145 whole entry, looked up, the tested form may be a part): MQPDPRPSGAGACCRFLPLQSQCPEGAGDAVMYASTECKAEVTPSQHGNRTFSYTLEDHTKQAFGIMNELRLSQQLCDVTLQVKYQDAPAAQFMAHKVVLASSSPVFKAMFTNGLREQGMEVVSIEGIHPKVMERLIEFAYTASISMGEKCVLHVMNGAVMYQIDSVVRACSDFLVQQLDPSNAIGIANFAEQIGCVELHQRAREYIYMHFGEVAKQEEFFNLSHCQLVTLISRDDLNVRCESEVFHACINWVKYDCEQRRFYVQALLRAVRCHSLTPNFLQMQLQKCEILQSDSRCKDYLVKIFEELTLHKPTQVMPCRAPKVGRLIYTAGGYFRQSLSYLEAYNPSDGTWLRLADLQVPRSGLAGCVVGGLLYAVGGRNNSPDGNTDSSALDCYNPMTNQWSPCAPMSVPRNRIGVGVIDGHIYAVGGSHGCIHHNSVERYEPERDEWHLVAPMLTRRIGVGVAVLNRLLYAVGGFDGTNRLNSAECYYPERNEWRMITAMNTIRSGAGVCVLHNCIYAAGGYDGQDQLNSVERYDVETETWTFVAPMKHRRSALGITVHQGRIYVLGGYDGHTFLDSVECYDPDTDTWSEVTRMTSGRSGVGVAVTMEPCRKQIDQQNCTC
CAL PDZ FP-2: blocks peptide binding to the human CAL PDZ domain. Q9HD26. purified CAL PDZ, TMR-peptide fluorescence polarization, 1 h. inhibition, % at 24.9 µM. 300,000 tested, 0.92% active;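 active = mean inhibition of at least 30% with at least half of replicates also reaching 30%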;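 note: 0% = DMSO neutral control and 100% = excess unlabeled competitor peptide PRC23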
LANA-H2B inh: blocks KSHV LANA binding to histone H2A/H2B | Q9QR71 | inhibition, % (concentration not given with the values) | 320,000 tested, 0.6% active | AID 2629 | cell-free LANA-H2A/H2B peptide, fluorescence polarization; in the data active = inhibition mostly above about 10%, no sharp cut-off; inactive = mostly below about 6.7%
LANA DNA inh: KSHV C-LANA DNA binding inhibition | MBP-C-LANA/FAM-LBS DNA binding, fluorescence polarization | inhibition, % at 9 µM | 340,000 tested, 0.078% active;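 active = highest replicate inhibition at or above 60% at 9 µM, even if other replicates fall short; inactive = all replicates below 60% inhibition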;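 note: 0% = neutral control wells and 100% = 4 µM acridine orange control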
CaV13 FRET inh: Primary screen for inhibitors of IQ motif and Ca2+-dependent inactivation inhibitor domain binding in CACNA1D, Förster resonance energy transfer in living cells, …; HEK cells, CFP/YFP FRET ICDI-IQ, plate reader, 10 min; percent FRET-ratio fall versus neutral wells; inhibition, % at 12.3 µM; 340,000 tested, 0.098% active;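 active = mean replicate inhibition of at least 30% and at least 1% of replicates passing that level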;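 note: 0% = median of the neutral control wells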
Active calls of the source: *; x = not tested or not shown. Only some compounds are listed: those with a hit (about 1.5% of all), similar ones and a draw of the others.

SMILES | CAL PDZ FP-1 | Keap1 Nrf2 FP | CAL PDZ FP-2 | LANA-H2B inh | LANA DNA inh | CaV13 FRET inh
CCCC(=O)OC[C@H]1CN(C2CCCC2)S(=O)(=O)c2c(Oc3ccc(F)cc3OC)cccc2O1 | x | x | x | x | x | -7.2
Cc1nc(SCCC(=O)O)c2cc(-c3ccccc3)sc2n1 | -2.4 | -1.8 | 55.3* | 5.2 | -0.8 | -6.9
CC(C)C[C@H](NC(=O)NCCC1=CCCCC1)C(=O)O | -0.8 | 1.4 | 0.0 | -8.3 | -23.5 | 6.2
O=C(NCCCN1CCCC1=O)c1cc2c(s1)CCCCC2 | x | -1.8 | 80.1* | 4.2 | -0.7 | -2.3
COc1ccc(-c2nnc(SCC(=O)O)n2Cc2ccccc2)cc1 | -0.1 | 1.0 | 56.7* | -3.0 | -3.5 | -1.6
COC(=O)[C@H](Cc1ccccc1)N1CC(N2CCCC2)CS1(=O)=O (some centres undefined) | x | x | x | x | x | -7.3
COc1ccc(S(=O)(=O)N2CCC(C(=O)NCCC(=O)NCc3ccccc3OC)CC2)cc1 | -2.8 | 1.5 | -0.6 | 14.2* | -0.9 | -7.7
Oc1ccc2ccccc2c1/C=N/n1cnnc1 | 0.4 | 3.5 | x | -2.4 | 1.0 | -4.0
O=C(O)c1cccc(Nc2nc(-c3ccc([N+](=O)[O-])cc3)nc3ccccc23)c1 | 0.5 | -1.1 | -0.9 | -0.5 | 0.4 | -4.3
O=C(Nc1cnccn1)Nc1ccccc1Cl | -0.8 | -2.7 | 4.3 | -0.4 | 0.1 | -1.5
O=C(NNS(=O)(=O)c1ccccc1)c1ccccc1-n1cccc1 | -1.0 | -0.3 | 41.4* | 1.6 | -1.4 | x
CCCCc1ncc(CN2CCC(n3nccc3NC(=O)c3ccccc3OC)CC2)[nH]1 | 0.0 | -3.8 | 111.2* | 1.8 | -1.4 | -2.0
Cc1cc(NS(=O)(=O)c2ccc(NC(=S)NC(=O)c3cccc(S(=O)(=O)N(C)C)c3)cc2)no1 | -2.7 | 0.4 | 52.2* | -1.3 | 0.5 | -3.1
CN[C@H]1C[C@H]2c3[nH]c4c(-c5ccc6c(c5)OCO6)cccc4c3CCN2C(=O)[C@H]1[C@H](C)O | x | x | x | x | x | -3.8
COC(=O)c1cc2c(c3c4cc(OC)ccc4n(S(=O)(=O)c4cccc(C)c4)c13)C(=O)N(C)C2 | x | x | x | x | x | -4.1
COc1cc(/C=N/Nc2nc(C)cc(C)n2)cc(OC)c1OC | 14.1 | -1.6 | 75.5* | 3.6 | 3.0 | -4.7
COC(=O)[C@]12C[C@H](CC(=O)N3CCSCC3)C(=O)N(CCC3=CCCCC3)C1=C[C@H](C(C)(C)C)O[C@@H]2C | x | x | x | x | x | -5.6
C#CCNC(=O)C[C@H]1C[C@@]2(C(=O)OC)C(=C[C@H](COCc3ccccc3)O[C@@H]2C)N(Cc2ccc3c(c2)OCO3)C1=O | x | x | x | x | x | -9.5
Cc1sc2nc(CSCC(=O)Nc3cc(F)ccc3F)[nH]c(=O)c2c1C | 0.0 | 0.1 | -2.7 | -0.7 | -0.1 | -6.1
COc1cc(-c2nnc(-c3ccccc3)o2)cc(OC)c1OC | -4.7 | -1.5 | -2.4 | -0.8 | -0.3 | -5.7
CC1(C(=O)Nc2cccc3cccnc23)CCN1Cc1ccccc1OC(F)F (centres undefined) | x | x | x | x | x | -4.8
Cc1c(Cl)cccc1N1C(=O)CC(Sc2ccccc2N)C1=O (centres undefined) | x | x | x | x | x | -6.3
CCCCCCC12C(=Cc3cc(C)ccc31)c1ccccc1C(CC(=O)NCc1ccccc1)N2C(=O)OC (centres undefined) | x | x | x | x | x | -5.6
COc1cc(OC)cc(C(=O)NC(C(=O)Nc2ccc3c(c2)OCO3)C(C)C)c1 (centres undefined) | -0.8 | -0.4 | x | 10.7* | -3.0 | -4.8
O=C(Nc1nc2c(Br)cc(Br)cc2c(=O)s1)C1CCC1 | -0.5 | -1.2 | 36.6* | 2.0 | 0.8 | -11.5
SMILES | CAL PDZ FP-1 | Keap1 Nrf2 FP | CAL PDZ FP-2 | LANA-H2B inh | LANA DNA inh | CaV13 FRET inh
O=C(CNc1cccc([N+](=O)[O-])c1)NCCCc1ccccc1 | -0.3 | 5.1 | 38.4* | -1.3 | -1.7 | -3.5
CCCCCCC(=O)Oc1cccc(N2C(=O)C3CCCCC3C2=O)c1 (centres undefined) | -0.3 | 0.2 | 79.4* | -3.6 | -0.5 | -5.8
O=C(COC(=O)Cc1c(F)cccc1Cl)NC(=O)c1ccccc1 | -2.1 | -6.1 | 49.7* | -0.8 | 0.5 | -1.8
N#Cc1c(N(CCO)CCO)nc(N)c2c(N)nc3c(c12)CC(=O)N3Cc1cccs1 | -2.6 | 3.5 | -6.5 | 0.7 | 0.8 | x
CC(C)(C)c1ccc(-c2cc(NC(=O)Cc3c[nH]c4ccccc34)ccc2Nc2cccnc2)cc1 | x | x | x | x | x | -2.3
CSc1nc2c(c(=O)[nH]1)C(c1cccs1)C1=C(CCCC1=O)N2 (centres undefined) | -0.8 | 1.3 | 31.9* | -5.6 | -0.9 | -8.1
